The source of these data is ChEMBL document CHEMBL1156620, “Structure-activity relationship studies on a novel class of antiproliferative agents derived from Lavendustin A. Part I: Ring A modifications” (Bioorg Med Chem, 2008).

Test [1] relates to HaCaT. Kind of test: Antiproliferative activity against human HaCaT cells after 3 days by sulforhodamine B assay. Type of test: functional, cell-based. The following applies: 72 h. In outline: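 HaCaT keratinocytes kept in DMEM with 5% FCS, trypsinized and seeded at 4000 cells/0.2 mL/well in 96-well plates. Medium swapped after 24 h for fresh medium with graded compound concentrations. Proliferation read by sulforhodamine B colorimetry after 3 days. IC50 taken as the average of at least two independent measurements.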

The subject of test [2] is HaCaT. Kind of test: Antimitotic activity against human HaCaT cells assessed as mitotic index at 30 uM after 20 hrs. Type of test: functional. In outline:
(§1)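 HaCaT cells grown in DMEM with 5% FCS, seeded in chamber slides at 24000 cells/0.4 ml/well. After 24 h, medium replaced with fresh medium containing the stated compound concentration, then 20 h incubation. Cells fixed in 90% acetone for 5 min at room temperature. DNA stained with DAPI (0.5 μg/ml, 1 h, RT). Metaphase-arrested cells scored by fluorescence microscopy, at least 300 cells per concentration. Mitotic index = 100% × mitotic/total cells.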

The subject of test [3] is HaCaT. Briefly: Antimitotic activity against human HaCaT cells assessed as mitotic index at 10 uM after 20 hrs. Type of test: functional. The method in brief: as §1
In test [4] the test system is HaCaT. Briefly: Antimitotic activity against human HaCaT cells assessed as mitotic index at 2 uM after 20 hrs. Type of test: functional. In outline:
as §1

The next test deals with Tubulin (Sus scrofa, UniProt P02554+P02550). Kind of test: Inhibition of pig brain tubulin polymerization. In outline:
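Pig brain tubulin purified by three warm/cold assembly cycles in 1 M monosodium glutamate pH 6.6 with 1 mM GTP. Compound (DMSO, 4% v/v final) preincubated with tubulin 15 min at 30 °C in 0.8 M glutamate pH 6.6 without GTP. Samples then chilled, given GTP, and shifted from 0 °C to 30 °C. Turbidity read at 350 nm. IC50 is 50% inhibition of polymerization extent at 20 min, by linear interpolation.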

The subject of test [5] is HaCaT. Kind of test: Antimitotic activity against human HaCaT cells assessed as mitotic index at 0.2 uM after 20 hrs. Type of test: functional. The method in brief: as §1
The target in the next test is Tubulin (Sus scrofa) (UniProt P02554+P02550). Kind of test: Binding affinity to pig brain tubulin at 10 uM after 15 mins relative to control.
Test [6] deals with HaCaT. Briefly: Antimitotic activity against human HaCaT cells assessed as mitotic index at 20 uM after 20 hrs. Type of test: functional. In outline: as §1
In test [7] the test system is HaCaT. Kind of test: Antimitotic activity against human HaCaT cells assessed as mitotic index at 0.4 uM after 20 hrs. Type of test: functional. In outline:
as §1

Test [8] relates to HaCaT. Kind of test: Antimitotic activity against human HaCaT cells assessed as mitotic index at 0.5 uM after 20 hrs. Type of test: functional. The method in brief: as §1
Test [9] deals with HaCaT. Kind of test: Antimitotic activity against human HaCaT cells assessed as mitotic index at 100 uM after 20 hrs. Type of test: functional. The method in brief: as §1
Test [10] relates to HaCaT. Kind of test: Antimitotic activity against human HaCaT cells assessed as mitotic index at 1.5 uM after 20 hrs. Type of test: functional. In outline:
as §1

Test [11] has as its system HaCaT. Kind of test: Antimitotic activity against human HaCaT cells assessed as mitotic index at 3 uM after 20 hrs. Type of test: functional. The method in brief:
as §1

Test [12] relates to HaCaT. Briefly: Antimitotic activity against human HaCaT cells assessed as mitotic index at 2.5 uM after 20 hrs. Type of test: functional. In outline: as §1
Test [13] relates to HaCaT. Kind of test: Antimitotic activity against human HaCaT cells assessed as mitotic index at 1 uM after 20 hrs. Type of test: functional. In outline: as §1
Test [14] deals with HaCaT. Kind of test: Antimitotic activity against human HaCaT cells assessed as mitotic index at 50 uM after 20 hrs. Type of test: functional. In outline:
as §1

Sequence of Tubulin (Sus scrofa) (P02550 whole entry, looked up): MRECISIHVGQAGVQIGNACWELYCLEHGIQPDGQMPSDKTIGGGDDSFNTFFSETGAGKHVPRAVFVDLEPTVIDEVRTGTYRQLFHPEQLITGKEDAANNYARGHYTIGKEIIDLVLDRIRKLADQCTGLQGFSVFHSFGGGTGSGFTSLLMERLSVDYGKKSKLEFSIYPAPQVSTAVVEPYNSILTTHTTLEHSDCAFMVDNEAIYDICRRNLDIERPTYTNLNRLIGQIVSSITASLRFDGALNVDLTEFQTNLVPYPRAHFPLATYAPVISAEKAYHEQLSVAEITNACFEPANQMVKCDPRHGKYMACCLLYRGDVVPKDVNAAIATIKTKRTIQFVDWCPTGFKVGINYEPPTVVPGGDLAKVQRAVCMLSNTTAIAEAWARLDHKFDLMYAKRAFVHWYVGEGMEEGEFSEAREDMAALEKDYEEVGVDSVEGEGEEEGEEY
Sequence of Tubulin (Sus scrofa) (P02554 whole entry, looked up): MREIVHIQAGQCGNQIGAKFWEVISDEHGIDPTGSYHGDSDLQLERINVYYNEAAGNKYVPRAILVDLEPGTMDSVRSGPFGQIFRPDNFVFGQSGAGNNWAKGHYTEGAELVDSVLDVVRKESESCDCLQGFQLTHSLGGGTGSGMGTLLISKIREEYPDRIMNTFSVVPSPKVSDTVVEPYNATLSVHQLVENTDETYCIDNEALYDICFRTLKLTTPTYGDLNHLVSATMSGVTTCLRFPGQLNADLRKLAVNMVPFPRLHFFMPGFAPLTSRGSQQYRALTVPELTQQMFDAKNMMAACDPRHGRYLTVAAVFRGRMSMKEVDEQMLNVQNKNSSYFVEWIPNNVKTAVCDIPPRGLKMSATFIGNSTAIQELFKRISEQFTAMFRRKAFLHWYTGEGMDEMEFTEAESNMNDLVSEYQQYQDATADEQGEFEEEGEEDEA

Compound `COC(=O)c1cc(CCc2ccccc2OC)ccc1O` had an IC50 in the test on HaCaT [1] of 20 µM. Also, in the test with HaCaT [2], the Activity was found to be 16%.
In the case of `COC(=O)c1cc(CCc2cc(OC)c(OC)c(OC)c2)ccc1O`, the Activity in the test on HaCaT [3] amounted to 18%. The compound also came in with an IC50 with HaCaT [1] of 3.5 µM.
In the test on HaCaT [1], `COC(=O)c1cc(CCc2cc(C(C)=O)ccc2OC)ccc1O` showed an IC50 of 0.66 µM. Moreover, in the test on HaCaT [4], the Activity is on record as 26%.
Turning to `COC(=O)c1cc(CCc2cc(OC)ccc2OC)ccc1O`, the results for the 50% inhibitory concentration (IC50) against Tubulin and with HaCaT [1] were 1 µM and 0.047 µM, respectively. Besides, the Activity with HaCaT [5] came out at 36%; on Tubulin (Sus scrofa) it was 43%.
In turn, `COC(=O)c1cc(CCc2cc(O)ccc2OC)ccc1O` came in with a concentration for half-maximal inhibition (IC50) with HaCaT [1] of 8.7 µM. Further, in the test on HaCaT [6], the Activity amounted to 57%.
In the case of `COC(=O)c1cc(CCc2c(OC)cccc2OC)ccc1O`, half-maximal inhibition with HaCaT [1] (IC50) was put at 0.11 µM. For the same compound, the Activity with HaCaT [7] is recorded as 24%.
For `CCOc1ccc(OC)c(CCc2ccc(O)c(C(=O)OC)c2)c1`, the Activity in the test on HaCaT [8] is recorded as 31%. Moreover, the IC50 in the test on HaCaT [1] came to 0.54 µM.
On to `CCOc1ccc(OC)cc1CCc1ccc(O)c(C(=O)OC)c1`, for which, in the test with HaCaT [1], half-maximal inhibition (IC50) was put at 0.12 µM. For the same compound, in the test with HaCaT [5], the Activity was determined as 38%.
As to `COC(=O)c1cc(CCc2cccc(OC)c2OC)ccc1O`, in the test on HaCaT [9], the Activity turned out to be 3.7%. In the test on HaCaT [1], this compound gave an IC50 of 33 µM.
`COC(=O)c1cc(CCc2cc(OC)ccc2C(C)=O)ccc1O` returned an IC50 with HaCaT [1] of 0.041 µM. Also, the Activity in the test with HaCaT [10] was 46%.
For the compound `COC(=O)c1cc(CCc2cc(OC)ccc2N(C)C)ccc1O`, the half-inhibitory concentration (IC50) in the test with HaCaT [1] amounted to 0.65 µM. Also, the Activity in the test with HaCaT [11] is reported as 42%.
For the compound `COC(=O)c1cc(CCc2ccc3c(c2)OCO3)ccc1O`, the Activity in the test with HaCaT [9] is given as 2.9%. Half-maximal inhibition in the test with HaCaT [1] (IC50) was put at 36 µM.
`COC(=O)c1cc(CCc2cc(N(C)C)ccc2OC)ccc1O` yielded an IC50 in the test on HaCaT [1] of 0.92 µM. Also, the Activity with HaCaT [12] was determined as 28%.
On to `CCc1ccc(CC)c(CCc2ccc(O)c(C(=O)OC)c2)c1`, for which half-maximal inhibition with HaCaT [1] (IC50) was put at 0.65 µM. In addition, in the test with HaCaT [4], the Activity is reported as 30%.
For `COC(=O)c1cc(CCc2cccc(OC)c2)ccc1O`, the Activity with HaCaT [9] amounted to 36%. The compound also returned an IC50 with HaCaT [1] of 37 µM.
In the test with HaCaT [1], `CCc1cccc(OC)c1CCc1ccc(O)c(C(=O)OC)c1` yielded a half-maximal inhibitory concentration (IC50) of 0.2 µM. The Activity in the test on HaCaT [13] stood at 50%.
The compound `COC(=O)c1cc(CCc2cc(OC(C)=O)ccc2OC(C)=O)ccc1O` yielded an IC50 in the test on HaCaT [1] of 24 µM.
In the test with HaCaT [1], `COC(=O)c1cc(CCc2cc(Cl)ccc2OC)ccc1O` showed an IC50 of 6.9 µM. Besides, the Activity in the test on HaCaT [2] is listed as 27%.
`COC(=O)c1cc(CCc2cc(OC)c(C(C)(C)C)cc2C(C)=O)ccc1O`: the Activity in the test on HaCaT [9] is 4.4%. In the test with HaCaT [1], this compound gave a half-maximal inhibitory concentration (IC50) of 8.2 µM.
In the test with HaCaT [1], `CCc1ccc(OC)c(CCc2ccc(O)c(C(=O)OC)c2)c1` returned a concentration for half-maximal inhibition (IC50) of 0.43 µM. For the same compound, the Activity with HaCaT [13] was found to be 44%.
On to `COC(=O)c1cc(CCc2ccc(OC)cc2OC)ccc1O`, for which the Activity with HaCaT [9] amounted to 7.2%. The compound further registered an IC50 in the test on HaCaT [1] of 19 µM.
In the case of `CCc1ccc(OC)cc1CCc1ccc(O)c(C(=O)OC)c1`, in the test with HaCaT [1], the half-maximal inhibitory concentration (IC50) turned out to be 0.13 µM. In addition, the Activity with HaCaT [7] is given as 47%.
Compound `COC(=O)c1cc(CCc2cc(SC)ccc2OC)ccc1O` gave an IC50 in the test with HaCaT [1] of 0.86 µM. For the same compound, the Activity in the test on HaCaT [12] was 37%.
Consider `COC(=O)c1cc(CCc2cc(O)ccc2O)ccc1O`, for which, in the test with HaCaT [14], the Activity was determined as 2.2%. Further, in the test on HaCaT [1], the IC50 was determined as 21 µM.
Consider `COC(=O)c1cc(CCc2cc(OC)ccc2Br)ccc1O`, for which, in the test on HaCaT [1], the IC50 was found to be 0.21 µM. Besides, the Activity in the test on HaCaT [13] worked out at 20%.
`COC(=O)c1cc(CCc2c(OC)ccc(OC)c2OC)ccc1O`: the Activity in the test on HaCaT [3] came out at 25%. This compound came in with an IC50 in the test with HaCaT [1] of 3.5 µM.
In the case of `CCOc1ccc(OCC)c(CCc2ccc(O)c(C(=O)OC)c2)c1`, half-maximal inhibition in the test on HaCaT [1] (IC50) was put at 0.38 µM. Also, the Activity in the test with HaCaT [11] is 20%.
`COC(=O)c1cc(CCc2cc(OC)ccc2O)ccc1O`: in the test with HaCaT [1], the IC50 was 1.1 µM. In addition, the Activity in the test with HaCaT [4] worked out at 27%.
